Reference: ChEMBL document CHEMBL5136960, “Discovery of sustainable drugs for Alzheimer's disease: cardanol-derived cholinesterase inhibitors with antioxidant and anti-amyloid properties” (RSC Med Chem, 2021)
pIC50: −log10 of the molar value. Activity calls are given as the source filed them. The rule behind the calls is not given here.

Legend:
Acetylcholinesterase [1] = target: T1, Acetylcholinesterase (Homo sapiens, UniProt P22303); assay: Inhibition of AChE in human serum at 20 uM by Ellman's method; format: cell-free
T1 sequence (P22303 whole entry): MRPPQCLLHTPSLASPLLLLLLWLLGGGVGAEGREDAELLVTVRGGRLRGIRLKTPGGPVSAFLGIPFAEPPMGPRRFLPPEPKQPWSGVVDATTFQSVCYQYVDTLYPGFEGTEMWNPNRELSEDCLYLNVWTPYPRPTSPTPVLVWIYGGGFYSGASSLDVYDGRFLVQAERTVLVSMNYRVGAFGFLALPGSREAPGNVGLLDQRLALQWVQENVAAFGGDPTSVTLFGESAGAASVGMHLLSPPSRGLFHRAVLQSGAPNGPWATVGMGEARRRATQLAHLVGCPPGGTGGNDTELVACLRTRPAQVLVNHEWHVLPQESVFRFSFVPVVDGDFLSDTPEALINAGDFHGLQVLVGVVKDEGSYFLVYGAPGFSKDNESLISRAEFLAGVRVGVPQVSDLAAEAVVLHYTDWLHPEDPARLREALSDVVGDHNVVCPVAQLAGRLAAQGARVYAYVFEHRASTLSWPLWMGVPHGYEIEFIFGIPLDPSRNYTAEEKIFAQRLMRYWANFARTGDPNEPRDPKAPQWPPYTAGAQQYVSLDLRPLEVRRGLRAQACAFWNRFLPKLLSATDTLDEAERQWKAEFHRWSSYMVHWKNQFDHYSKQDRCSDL

Cholinesterase [2] = target: T2, Cholinesterase (Homo sapiens, UniProt P06276); assay: Inhibition of BChE in human serum at 20 uM by Ellman's method; format: cell-free
T2 sequence (P06276 whole entry): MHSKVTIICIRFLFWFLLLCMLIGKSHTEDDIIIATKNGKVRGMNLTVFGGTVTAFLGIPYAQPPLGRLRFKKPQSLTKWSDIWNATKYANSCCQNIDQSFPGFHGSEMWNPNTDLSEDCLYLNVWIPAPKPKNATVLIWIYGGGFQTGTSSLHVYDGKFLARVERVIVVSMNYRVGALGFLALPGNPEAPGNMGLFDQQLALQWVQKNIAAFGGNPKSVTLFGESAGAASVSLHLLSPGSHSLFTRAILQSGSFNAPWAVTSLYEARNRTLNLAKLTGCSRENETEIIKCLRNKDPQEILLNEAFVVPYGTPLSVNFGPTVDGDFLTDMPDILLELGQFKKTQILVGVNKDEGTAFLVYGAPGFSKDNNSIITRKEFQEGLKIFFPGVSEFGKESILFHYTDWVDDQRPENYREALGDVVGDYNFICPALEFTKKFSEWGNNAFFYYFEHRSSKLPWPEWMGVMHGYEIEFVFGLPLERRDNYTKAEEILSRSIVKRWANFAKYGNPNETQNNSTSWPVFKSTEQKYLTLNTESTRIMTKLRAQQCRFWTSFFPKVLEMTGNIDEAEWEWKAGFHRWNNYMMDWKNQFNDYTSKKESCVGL
Outline: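 Human serum BChE, 0.02 U, in 0.1 M phosphate pH 8.0 with 340 μM DTNB and 5% methanol final. Compound preincubated with enzyme 20 min at 37 °C, then 550 μM butyrylthiocholine iodide added. Initial rate read as A412 over 240 s, with an enzyme-free blank. Percent inhibition at a single 20 μM. Mean of ≥2 independent experiments, each in triplicate.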

Cholinesterase [3] = target: T2, Cholinesterase; assay: Inhibition of BChE in human serum by Ellman's method; format: cell-free
Outline: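 Human serum BChE, 0.02 U, in 0.1 M phosphate pH 8.0 with 340 μM DTNB and 5% methanol final. 20 min enzyme–compound preincubation at 37 °C, then 550 μM butyrylthiocholine iodide added. Rate from A412 slope over 240 s, blank-corrected. Five concentrations chosen to give 20–80% inhibition. IC50 taken from log concentration–inhibition curves. Mean of ≥2 independent triplicate experiments.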

[4] = target: Amyloid-beta precursor protein (Homo sapiens) (UniProt P05067); assay: Inhibition of amyloid beta42 (unknown origin) aggregation assessed as non toxic aggregrates formation measured after 48 hrs TEM imaging analysis
Chain of Amyloid-beta precursor protein (Homo sapiens) (P05067 whole entry): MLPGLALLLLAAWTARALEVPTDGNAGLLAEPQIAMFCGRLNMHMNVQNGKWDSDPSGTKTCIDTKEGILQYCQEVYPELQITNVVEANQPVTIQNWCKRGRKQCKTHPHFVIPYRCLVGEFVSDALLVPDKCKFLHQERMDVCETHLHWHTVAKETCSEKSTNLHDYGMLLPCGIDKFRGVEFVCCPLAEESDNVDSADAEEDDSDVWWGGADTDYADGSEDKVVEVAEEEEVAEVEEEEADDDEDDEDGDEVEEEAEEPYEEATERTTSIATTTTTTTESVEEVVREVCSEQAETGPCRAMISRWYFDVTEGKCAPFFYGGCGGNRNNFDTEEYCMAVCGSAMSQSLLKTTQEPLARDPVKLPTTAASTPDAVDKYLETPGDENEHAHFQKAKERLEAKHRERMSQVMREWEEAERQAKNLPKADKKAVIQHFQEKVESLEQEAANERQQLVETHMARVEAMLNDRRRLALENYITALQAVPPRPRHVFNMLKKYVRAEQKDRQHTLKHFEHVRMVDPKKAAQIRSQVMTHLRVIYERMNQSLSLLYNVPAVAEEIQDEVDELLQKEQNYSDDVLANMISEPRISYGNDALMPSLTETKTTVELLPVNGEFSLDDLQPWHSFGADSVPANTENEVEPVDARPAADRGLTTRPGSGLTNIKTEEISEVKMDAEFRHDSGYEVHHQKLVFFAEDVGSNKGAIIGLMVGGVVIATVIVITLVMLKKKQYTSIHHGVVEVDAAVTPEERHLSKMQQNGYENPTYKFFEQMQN
Outline: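 Synthetic Aβ42, freeze-dried, redissolved in PBS pH 7.4 to 60 µM and vortexed about 5 min. Compound added at 1:5 Aβ42:compound. A 20 µL aliquot applied to the grid for 2 min, negatively stained with 1% uranyl acetate for 2 min, dried and imaged by TEM at 120 kV.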

[5] = Antioxidant activity assessed as gallic acid equivalents by HORAC assay; format: functional
Outline: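 Hydroxyl radical scavenging (HORAC kit). Methanol stocks (2-4 mM) diluted to 50 µM in assay buffer. Sample and fluorescein incubated 30 min at room temperature, then hydroxyl radical initiator and Fenton reagent added. Fluorescence decay read at ex 480/em 530 nm. AUC minus blank, divided by AUC of 50 µM gallic acid minus blank, gives gallic acid equivalents.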

Acetylcholinesterase [6] = target: T1, Acetylcholinesterase; assay: Inhibition of AChE in human serum by Ellman's method; format: cell-free
SH-SY5Y = assay: Inhibition of TBH-induced reactive oxygen species production in human SHSY-5Y cells at 10 uM preincubated for 24 hrs followed by TBH addition by DCFH-DA staining based flow cytometry; format: functional, cell-based
HepG2 = assay: Cytotoxicity against human HepG2 cells assessed as cell viability upto 10 uM for 24 hrs by MTT assay; format: toxicity, cell-based; conditions: hepg2, 24 h
Outline: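 HepG2 cells grown in DMEM with 10% FBS and penicillin/streptomycin at 37 °C, 5% CO2. Seeded at 5×10^3 cells/well and left to adhere overnight. Exposed 24 h to 1.25-10 µM, with DMSO vehicle as control. Then 300 µM MTT in DMEM for 2 h at 37 °C. Formazan dissolved in DMSO and read at 570 nm.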

[7] = Solubility of compound in 5% DMSO/PBS solution; format: physicochemical
[8] = Stability in plasma (unknown orgin) measured upto 60 mins; format: ADME, cell-free; conditions: 1 h
Outline: (§1)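 Pooled human plasma. Compound added from a 1 µM DMSO solution and incubated at 37 °C for 0, 15, 30, 60 or 120 min. Reaction stopped with cold acetonitrile containing internal standard, then centrifuged. Supernatant analysed by reverse-phase C18 HPLC-MS in positive mode. Compound/IS peak-area ratio at each time, relative to 0 min, gives percent remaining. Phosphate buffer pH 7.4 used as control matrix, rivastigmine as positive control.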

[9] = Stability in plasma (unknown orgin) measured after 120 mins; format: ADME, cell-free; conditions: read-out: Stability; outline: as §1

Row | Compound | inhibition (Acetylcholinesterase [1]) | inhibition (Cholinesterase [2]) | pIC50 (Cholinesterase [3]) | inhibition [4] | Activity [5] | pIC50 (Acetylcholinesterase [6]) | inhibition (SH-SY5Y) | Activity (HepG2) | solubility [7] | Stability [8] | remaining at 2 h [9]
1 | CN(Cc1ccccc1)Cc1ccc(CCCCCCCCO)cc1O | 19.4% | 68.3% | 5.17 | Active | 3.7 equiv |  |  |  |  |  | 
2 | OCCCCCCCCc1ccc(CN2CCNCC2)c(O)c1 | < 10% | 17.7% |  |  | 1.49 equiv |  |  |  |  |  | 
3 | CN1CCN(Cc2ccc(CCCCCCCCO)cc2O)CC1 | < 5% | 10.6% |  |  | 4.8 equiv |  |  |  |  |  | 
4 | CCN(CC)Cc1ccc(CCCCCCCCO)cc1O | 12.4% | 50.5% | 4.76 | Active | 5.49 equiv |  |  |  |  |  | 
5 | OCCCCCCCCc1ccc(CN2CCSCC2)c(O)c1 | 12.1% | 16.6% |  |  | 4.38 equiv |  |  |  |  |  | 
6 | COc1cc(/C=C/C(=O)O)ccc1O |  |  |  |  | 4.04 equiv |  |  |  |  |  | 
7 | OCCCCCCCCc1ccc(CN2CCCCCC2)c(O)c1 | < 10% | 77.1% | 5.34 | Active | 3.5 equiv | 3.11 | Active | Non-Toxic | < 5 mM | Stable | 85%
8 | OCCCCCCCCc1ccc(CN2CCCCC2)c(O)c1 | 40.5% | 73.5% | 5.21 | Active | 4.37 equiv | 4.52 | Active | Non-Toxic | < 3.9 mM | Stable | 97%
9 | OCCCCCCCCc1ccc(CN2CCCC2)c(O)c1 | 31.1% | 59% | 4.88 |  | 4.88 equiv | 4.32 |  |  |  |  | 
10 | CC(=O)N1CCN(Cc2ccc(CCCCCCCCO)cc2O)CC1 | < 10% | < 5% |  |  | 4.52 equiv |  |  |  |  |  | 
11 | OCCCCCCCCc1ccc(CN2CCOCC2)c(O)c1 | < 5% | < 10% |  | Active | 9.73 equiv |  |  |  |  |  | 
